Shown are actives, neighbours in structure and some others; about 2.8% of the full set was active somewhere.
PAFAH1B3 FP inh: PAFAH1B3 (human) inhibition. Q15102. recombinant PAFAH1B3, FP-rhodamine probe, fluorescence polarization. inhibition, % at 3.39 µM. AID 492972. actives 0.28% (n = 340,000);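 active means inhibition above the screen-wide average of all tested compounds plus 3 SD, cut at about 25% in these data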
Target sequence (Q15102 whole entry, looked up): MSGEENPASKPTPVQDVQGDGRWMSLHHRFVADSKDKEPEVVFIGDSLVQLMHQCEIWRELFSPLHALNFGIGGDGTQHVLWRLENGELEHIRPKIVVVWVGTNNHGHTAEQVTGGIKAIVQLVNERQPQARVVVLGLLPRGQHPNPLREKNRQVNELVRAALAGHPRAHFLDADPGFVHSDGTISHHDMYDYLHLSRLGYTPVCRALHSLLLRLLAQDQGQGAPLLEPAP
pPAFAH inh: pPAFAH (human) enzyme inhibition; recombinant pPAFAH, FP-rhodamine probe fluorescence polarization; inhibition, % at 3.39 µM; actives 1.5% (n = 330,000); AID 463082;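 active means inhibition above the mean inhibition across the screen plus 3 SD, cut at about 25% in these data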;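 further: inhibitors block binding of the rhodamine activity-based probe so polarization drops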
ASAP1 inh: blocks human ASAP1-stimulated Arf1 GTP hydrolysis; Q9ULH1; inhibition, % at 16.5 µM; actives 0.19% (n = 360,000); GDP FP detection; in the data active means inhibition above about 25%
ARFGAP1 inhibitor: inhibits rat ARF GTPase activating protein 1; Q62848; Arfgap1-stimulated ARF1 GTP hydrolysis, GDP FP detection; inhibition, % at 16.5 µM; actives 0.26% (n = 360,000);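 active means inhibition above a per-plate limit, mean inhibition of low control wells plus 3 SD, cut at about 25% in these data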
Target sequence (Q62848 1-136 limits assumed): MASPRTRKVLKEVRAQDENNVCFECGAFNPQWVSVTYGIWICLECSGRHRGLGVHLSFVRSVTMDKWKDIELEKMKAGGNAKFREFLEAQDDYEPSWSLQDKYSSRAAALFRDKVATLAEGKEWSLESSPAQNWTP
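Material – truncated rat Arfgap1 GAP domain · Buffer or medium – HEPES-based buffer, pH 7.5 · Reagent – human ARF1(Δ1-17)-GTP substrate · Dosing – 16.5 µM single point, 1.26% DMSO · Schedule – GTP hydrolysis reaction 2 h at 25 °C · Technique – GDP detection by fluorescence polarization · Benchmarks – No-Arfgap1 wells (100%) versus DMSO full-reaction wells (0%) · Repeats – single replicate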
PAFAH1B2 inh: inhibitors of human PAFAH1B2 | P68402 | recombinant PAFAH1B2, FP-rhodamine activity probe, fluorescence polarization | inhibition, % at 3.39 µM | actives 1.2% (n = 340,000);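 active means inhibition above the mean of all tested compounds plus 3 SD, cut at about 24% in these data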
Target sequence (P68402 whole entry, looked up): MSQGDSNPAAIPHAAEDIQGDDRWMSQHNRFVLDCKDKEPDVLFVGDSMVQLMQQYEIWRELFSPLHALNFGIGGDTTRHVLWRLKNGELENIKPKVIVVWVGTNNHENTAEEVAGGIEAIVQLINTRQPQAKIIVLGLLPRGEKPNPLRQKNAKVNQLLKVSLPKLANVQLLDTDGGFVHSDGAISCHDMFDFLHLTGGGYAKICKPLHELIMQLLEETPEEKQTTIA
PAFAH2 inh: inhibitors of human PAFAH2; inhibition, % at 3.39 µM; actives 0.99% (n = 340,000); recombinant PAFAH2, FP-rhodamine activity probe, fluorescence polarization; AID 492956; Q99487;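 active means inhibition above the mean over all tested compounds plus 3 SD, cut at about 30% in these data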;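 further: inhibitors block probe labeling of enzyme so polarization drops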
PAFAH2 confirm: PAFAH2 (human) inhibition, confirmed. shares compounds with PAFAH2 inh. recombinant PAFAH2, FP-rhodamine activity probe, fluorescence polarization. inhibition, % at 3.39 µM. actives 65% (n = 2,300). AID 493030;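 active means mean inhibition over three repeats above a set limit taken from the earlier primary screen, cut at about 30% in these data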;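 further: inhibitor blocks binding of rhodamine activity probe so polarization falls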
Large screens that a line does not name were inactive (follow-up assays come after a bar, where shown).

Cc1cc(C(=O)OCC(=O)Nc2c(Cl)cccc2C(F)(F)F)c(C)o1	none
O=C(Nc1ccc(Cc2ccncc2)cc1)c1cccc([N+](=O)[O-])c1	none
Cc1nc2sc3c(c2c(=O)o1)CCC3	PAFAH2 inh 60.1 | PAFAH2 confirm 50.2
O=C(c1ccc(Oc2ccc(C(F)(F)F)cc2[N+](=O)[O-])cc1)N1CCOCC1	PAFAH2 inh 34 | PAFAH2 confirm inactive
COc1cc(OC)c(NS(=O)(=O)c2cccc(C(=O)OCC(=O)NCC3CCCO3)c2)cc1Cl (centres undefined)	PAFAH2 inh 38.6 | PAFAH2 confirm 31.4
O=C(COC(=O)c1cccs1)NCc1ccccc1	PAFAH2 inh 47.2 | PAFAH2 confirm 33.8
CCOc1ncccc1C(=O)OCC(=O)Nc1ccc2c(c1)OCCO2	PAFAH2 inh 55.2 | PAFAH2 confirm 47.0
Cc1sc2nc(-c3ccco3)oc(=O)c2c1C	PAFAH2 inh 61.6 | PAFAH2 confirm 47.3
COc1cc(/C=C2\SC(=S)N(CCC(=O)N3CCCCC3)C2=O)cc(OC)c1OC	none
COC(=O)c1c(NC(=O)/C=C/C(=O)O)sc(C)c1-c1ccc(C)cc1	none
CCc1ccc(C2CC(=O)N3CN(c4ccccc4)CSC3=C2C#N)cc1 (centres undefined)	none
CC(=O)Nc1ccc2c(c1)nc(C)n2-c1ccccc1	none
O=C(COC(=O)c1ccc2c(c1)OCCO2)Nc1cccc(S(=O)(=O)N2CCOCC2)c1	PAFAH2 inh 65 | PAFAH2 confirm 56
CCOc1ncccc1C(=O)Nc1ccc2c(c1)OCO2	none
C=CCn1c(O)c(N=Nc2ccccc2)c2ccccc21	none
NC(=O)COC(=O)c1cccc(NS(=O)(=O)/C=C/c2ccccc2)c1	none
O=C(Nc1nc(-c2ccccc2)cs1)NC1CCCCC1	PAFAH2 inh 29.8 | PAFAH2 confirm inactive
Cc1ccccc1-c1nc2sc(C)c(C)c2c(=O)o1	PAFAH2 inh 68.4 | PAFAH2 confirm 54.1
COc1ccc(/C=C2\SC(=S)N(NS(=O)(=O)c3ccc(C)cc3)C2=O)c(OC)c1	none
CCC(CC)COC(=O)C1=C(C)NC(=O)NC1c1ccc2c(c1)OCO2 (centres undefined)	none
O=C(COC(=O)c1ccc[nH]c1=O)NC1CC1	none
O=C(COC(=O)c1cccc(S(=O)(=O)N2CCOCC2)c1)Nc1ccc(Cl)cn1	PAFAH2 inh 64 | PAFAH2 confirm 47
C[C@H](CO)N1C[C@H](C)[C@@H](CN(C)C(=O)Nc2ccc(C(F)(F)F)cc2)Oc2c(NC(=O)NC3CCCCC3)cccc2C1=O	none
CC(C)=CC(=O)OCC(=O)Nc1cccc([N+](=O)[O-])c1	PAFAH2 inh 76.1 | PAFAH2 confirm 74.9
COc1ccc(NC2CC(=O)N(c3cccc(C)c3)C2=O)cc1 (centres undefined)	PAFAH2 inh 47 | PAFAH2 confirm inactive
O=C(O)CCCN1C(=O)/C(=C\c2ccco2)SC1=S	none (no result: pPAFAH inh)
Cc1ccc(S(=O)(=O)Nc2cccc(/C=C/C(=O)O)c2)cc1	none
COc1ccnc(-n2cccc2C#N)c1C#N	none
Cc1ccc2c(=O)n3c(nc2c1)C(Cc1ccccc1)NC(=O)c1ccc(Cl)cc1-3 (centres undefined)	none (no result: PAFAH1B3 FP inh, PAFAH1B2 inh, PAFAH2 inh)
Nc1nc(CSC(=S)N2CCCCC2)nc(Nc2ccccc2)n1	none
Cc1c(C(=O)OCC(=O)Nc2ccc3c(c2)OCO3)cccc1[N+](=O)[O-]	PAFAH2 inh 72.0 | PAFAH2 confirm 64.5
O=C(NC(Cc1c[nH]c2ccccc12)C(=O)O)c1cccc(S(=O)(=O)N2CCCCC2)c1 (centres undefined)	none (no result: PAFAH1B3 FP inh, pPAFAH inh, PAFAH1B2 inh, PAFAH2 inh)
COc1ccc(NS(=O)(=O)c2cccc(C(=O)NCC(c3ccco3)N3CCCC3)c2)cc1 (centres undefined)	none
C=C1CCN([C@H](C(=O)OCc2ccc(C)cc2)C(C)C)S(=O)(=O)c2ccccc21	PAFAH2 inh 126.0 | PAFAH2 confirm inactive
C[C@@H]1CN([C@@H](C)CO)C(=O)CCCn2cc(nn2)CO[C@H]1CN(C)C(=O)C1CCCCC1	none (no result: PAFAH1B3 FP inh, pPAFAH inh, PAFAH1B2 inh, PAFAH2 inh)
CN(C)c1cccc(C(=O)OCC(=O)NCc2ccco2)c1	PAFAH2 inh 56.6 | PAFAH2 confirm 44.0
O=C(CSc1ncccn1)NC1CCCC1	none (no result: PAFAH1B3 FP inh, pPAFAH inh, PAFAH1B2 inh, PAFAH2 inh)
Cc1[nH]c2ccccc2c1SCc1nnc(SCc2ccc(Cl)cc2)n1C	PAFAH2 inh 30.1 | PAFAH2 confirm 30.4
CN(C)CCNC(=O)c1ccc(-c2nn(C)c(=O)c3ccccc23)cc1	none
O=C(CN1C(=O)C2CC=CCC2C1=O)Nc1ccc(OC(F)(F)F)cc1 (centres undefined)	none
Nc1nnc(CC(=O)N/N=C/c2cccc([N+](=O)[O-])c2)s1	none
COC(=O)Nc1nc(-c2ccccc2)c(C(=O)c2ccccc2)s1	PAFAH2 inh 53 | PAFAH2 confirm 50
COc1ccc(C(=O)N/N=C/c2ccc3cccc(O)c3n2)cc1	PAFAH2 inh 35.4 | PAFAH2 confirm inactive
O=C(O)Cn1ccc2cc(S(=O)(=O)N3CCCCCC3)ccc21	none
Cc1nc2c(OCCC3CCCCC3)cccn2c1N(C)C(=O)CCC1CCCC1	none (no result: PAFAH1B3 FP inh, pPAFAH inh, PAFAH1B2 inh, PAFAH2 inh)
Cc1ccccc1OCCOc1cccc(/C=N/NC(=O)Cc2nnc(N)s2)c1	PAFAH2 inh 33 | PAFAH2 confirm inactive
Cn1ccc(C(=O)OCC(=O)Nc2ccccc2)n1	PAFAH2 inh 72.6 (no result: pPAFAH inh) | PAFAH2 confirm 77.5
S=C(c1ccco1)N1CCOCC1	none (no result: pPAFAH inh)
COc1cccc(C=NN(C)c2c([N+](=O)[O-])cc(C(F)(F)F)cc2[N+](=O)[O-])c1O	none (no result: PAFAH1B3 FP inh, pPAFAH inh, PAFAH1B2 inh, PAFAH2 inh)
Cc1ccsc1C(=O)OCC(=O)Nc1c(Cl)cccc1C(F)(F)F	PAFAH2 inh 31 | PAFAH2 confirm 30
O=C(COC(=O)c1n[nH]c2ccccc12)Nc1cccc(S(=O)(=O)N2CCOCC2)c1	PAFAH2 inh 50 (no result: pPAFAH inh) | PAFAH2 confirm 32
Cc1ccc(NC(=O)COC(=O)c2ccn(C)n2)cc1	PAFAH2 inh 67.6 | PAFAH2 confirm 63.0
COCCCNC(=O)/C=C/c1ccc(Cl)cc1Cl	none
O=C(O)COc1ccccc1/C=N/NC(=O)Cc1ccccc1	none
COCCCNC(=O)c1ccc(CS(=O)(=O)c2ccc(OC)cc2)o1	none
